In paper PMC5976253 (Journal of medicinal chemistry, 2018):
“Also recorded” adds a separate entry of the source.

Experiments:
rat UT-B = target: T1, rat UT-B (Rattus norvegicus, UniProt P97689); assay: UT-B inhibition, erythrocyte lysis assay; type: cell-based
T1 sequence (P97689 1-384): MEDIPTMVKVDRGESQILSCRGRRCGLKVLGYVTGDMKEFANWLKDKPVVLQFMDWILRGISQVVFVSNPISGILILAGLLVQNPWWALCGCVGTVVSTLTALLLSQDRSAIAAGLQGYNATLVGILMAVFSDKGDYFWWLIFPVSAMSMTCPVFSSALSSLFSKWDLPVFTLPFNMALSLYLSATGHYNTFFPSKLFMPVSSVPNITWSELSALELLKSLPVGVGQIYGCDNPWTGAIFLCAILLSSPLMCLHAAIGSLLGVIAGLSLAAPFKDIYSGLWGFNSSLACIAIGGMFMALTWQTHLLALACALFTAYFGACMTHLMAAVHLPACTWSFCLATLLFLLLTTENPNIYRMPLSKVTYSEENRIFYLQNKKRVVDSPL
In short: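 Rat whole blood was diluted to ~1.5% hematocrit in PBS with 1.25 M acetamide and 5 mM glucose, then incubated 15 min with test compound. Suspension was added rapidly to wells and mixed vigorously, and lysis was read as absorbance at 710 nm. Controls were isosmolar buffer (nonlysed) and 0.7 mM phloretin (lysed), with % lysis normalized between them; mean ± SEM, n = 3.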

rats = assay: Diuretic studies in rats; type: in vivo; conditions: rat, 4 mg/kg intravenous, compared with pretreatment
In short: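 Male Wistar rats (250–300 g), acclimated individually in metabolic cages for 3 days (6 h/day), with food and water ad libitum. Spontaneously voided urine was collected for 3 h. Test compound or vehicle was then given IV via catheter at 4 mg/kg in saline with 20% dimethylacetamide and 1.28 mg/mL NaOH, and urine was collected for a further 3 h. Read-outs were volume and freezing-point osmolality; mean ± SEM, n = 4; paired t-test versus −3 to 0 h.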

Rat pharmacokinetics = type: in vivo; conditions: 4 mg/kg intravenous
In short: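 Tail-vein blood was taken at 15, 30, 60, 120 and 180 min, serum separated, and urine collected in metabolic cages for 3 h; samples were stored at −20 °C. LC/MS (ESI positive) quantified compound against standards spiked into control rat urine and plasma.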

rat UT-A1 = target: T2, rat UT-A1 (Rattus norvegicus, UniProt Q62668); type: cell-based
T2 sequence (Q62668 1-929): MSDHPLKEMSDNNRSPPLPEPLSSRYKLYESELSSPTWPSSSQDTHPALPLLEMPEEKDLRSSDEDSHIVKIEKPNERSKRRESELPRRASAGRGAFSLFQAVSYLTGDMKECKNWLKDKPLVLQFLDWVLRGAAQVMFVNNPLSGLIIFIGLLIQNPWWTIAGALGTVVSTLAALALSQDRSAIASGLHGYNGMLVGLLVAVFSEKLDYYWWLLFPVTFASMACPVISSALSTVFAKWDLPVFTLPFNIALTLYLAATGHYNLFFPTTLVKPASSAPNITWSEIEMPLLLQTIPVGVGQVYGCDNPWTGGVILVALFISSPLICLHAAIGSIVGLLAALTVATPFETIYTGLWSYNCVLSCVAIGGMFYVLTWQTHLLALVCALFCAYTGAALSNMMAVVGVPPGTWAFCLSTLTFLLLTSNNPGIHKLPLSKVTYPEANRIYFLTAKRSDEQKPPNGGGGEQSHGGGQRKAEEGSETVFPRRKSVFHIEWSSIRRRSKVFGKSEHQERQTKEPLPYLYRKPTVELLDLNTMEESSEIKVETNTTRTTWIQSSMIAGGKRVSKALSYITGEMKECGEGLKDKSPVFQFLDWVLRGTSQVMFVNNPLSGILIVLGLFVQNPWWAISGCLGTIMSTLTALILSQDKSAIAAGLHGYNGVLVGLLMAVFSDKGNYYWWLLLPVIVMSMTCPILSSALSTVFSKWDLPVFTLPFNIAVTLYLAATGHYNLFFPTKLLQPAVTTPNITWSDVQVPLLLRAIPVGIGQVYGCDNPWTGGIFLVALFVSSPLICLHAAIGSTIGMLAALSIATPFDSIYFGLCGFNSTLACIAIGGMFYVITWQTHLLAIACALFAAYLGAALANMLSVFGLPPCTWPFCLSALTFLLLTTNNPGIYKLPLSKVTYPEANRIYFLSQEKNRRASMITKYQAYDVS
In short: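 MDCK cells co-expressing rat UT-A1, AQP1 and YFP were used, selecting a clone with bright YFP and relatively low AQP1. Urea transport was read by plate-reader fluorescence, referenced to DMSO (0%) and phloretin (100%). Concentration–inhibition data are mean ± SEM, n = 3. For reversibility, cells were preincubated with 0.5 µM compound and PBS-washed before assay. For kinetics, 0.5 µM was added at varied times before assay. Urea gradients were 200, 400 and 800 mM.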

| SMILES | UT-B inhibition (in words) (rat UT-B) | UT-A1 inhibition (in words) (rat UT-A1) | also measured |
| --- | --- | --- | --- |
| O=C(Nc1ccon1)c1cc(-c2ccccc2)nc2ccccc12 [compound 3] | little UT-B inhibition |  |  |
| CCCc1nnc2c(Oc3ccc(NS(=O)(=O)c4cc(Cl)ccc4OC)cc3)nc3cc(F)c(F)cc3n12 [8bl] |  |  | 3 h urine volume (rats): marked diuresis; also recorded: significantly increased; urine osmolality (rats): reduced urinary osmolality; serum concentration (Rat pharmacokinetics; for 3 h): greater than 2 µM; urine concentration (Rat pharmacokinetics; urine collected for 3 h): 6 to 8 µM |
| CC(=O)Nc1ccc(-c2noc(C3CCCN(C(=O)c4ccccc4F)C3)n2)cc1 (stereo not shown) [compound 1] | little UT-B inhibition |  |  |
| COc1ccc(Cl)c(S(=O)(=O)Nc2ccc(Nc3nc4ccccc4n4cnnc34)cc2)c1 [8am] |  | inactive |  |
| COc1ccc(Cl)cc1S(=O)(=O)Nc1ccc(Oc2nc3ccccc3n3cnnc23)cc1 [8aa, N-(4-([1,2,4]Triazolo[4,3-a]quinoxalin-4-yloxy)-phenyl)-5-chloro-2-methoxybenzenesulfonamide] | modest activity |  |  |
| COc1ccc(Cl)cc1S(=O)(=O)Nc1ccc(Oc2nc3ccccc3n3c(C)nnc23)cc1 [8an] |  | inactive |  |
| COC(=O)c1sc2nc3c(cc2c1N)CN(Cc1ccccc1)CC3 [compound 4] |  | low potency |  |
| COc1ccc(Cl)c(S(=O)(=O)Nc2ccc(Oc3nc4ccccc4n4cnnc34)cc2)c1 [8ag] |  | inactive |  |
| CCCc1nnc2c(Oc3ccc(NS(=O)(=O)c4cc(Cl)ccc4OC)cc3)nc3ccccc3n12 [8ay] |  |  | Reversibility of UT-A1 inhibition (rat UT-A1; 0.5 µM for 15 min followed by washing): fully reversed; half-time for UT-A1 inhibition (rat UT-A1; after addition of 0.5 µM compound): ~ 2 min; IC50 for UT-A1 at different urea concentration gradients (inhibition mechanism) (rat UT-A1; urea 200, 400 and 800 mM): similar |
| COc1ccc(Cl)cc1S(=O)(=O)Nc1ccc(Oc2nc3cc(Cl)c(Cl)cc3n3cnnc23)cc1 [8bi] |  | inactive |  |
| COc1ccc(-c2cccc(-c3ccn(Cc4csc(C)n4)n3)c2)nn1 [compound 2] | little UT-B inhibition |  |  |
